Legend:
Assay type in all cases: functional
Enterococcus faecalis = assay: Antibacterial activity against Streptococcus faecalis assessed as inhibition of microbial growth incubated for 18 to 22 hrs by broth microdilution method
Summary of the method: (§1)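 Broth microdilution in Mueller-Hinton II broth following NCCLS recommendations; compounds dissolved in DMSO.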

Escherichia coli = assay: Antibacterial activity against Escherichia coli assessed as inhibition of microbial growth incubated for 18 to 22 hrs by broth microdilution method; summary of the method: as §1
Pichia kudriavzevii = assay: Antifungal activity against Candida krusei clinical isolates assessed as inhibition of microbial growth incubated for 24 hrs by broth microdilution method
Summary of the method: (§2)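 Twenty-two clinical Candida isolates (8 C. albicans, 4 C. glabrata, 3 C. tropicalis, 3 C. krusei, 2 C. parapsilosis, 2 C. sake) were identified by colony morphology and biochemistry and subcultured at 35 °C for purity. Compounds were dissolved in DMSO and tested by broth microdilution in Sabouraud dextrose broth per NCCLS/CLSI/EUCAST guidance. Values are geometric mean MIC per species (µg/mL).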

Candida parapsilosis = assay: Antifungal activity against Candida parapsilosis clinical isolates assessed as inhibition of microbial growth incubated for 24 hrs by broth microdilution method; details: Lodderomyces parapsilosis; summary of the method: as §2
Staphylococcus aureus = assay: Antibacterial activity against Staphylococcus aureus assessed as inhibition of microbial growth incubated for 18 to 22 hrs by broth microdilution method; summary of the method: as §1
Nakaseomyces glabratus = assay: Antifungal activity against Candida glabrata clinical isolates assessed as inhibition of microbial growth incubated for 24 hrs by broth microdilution method; summary of the method: as §2
Candida albicans = assay: Antifungal activity against Candida albicans clinical isolates assessed as inhibition of microbial growth incubated for 24 hrs by broth microdilution method; summary of the method: as §2
Klebsiella oxytoca = assay: Antibacterial activity against Klebsiella oxytoca assessed as inhibition of microbial growth incubated for 18 to 22 hrs by broth microdilution method; summary of the method: as §1
Candida tropicalis = assay: Antifungal activity against Candida tropicalis clinical isolates assessed as inhibition of microbial growth incubated for 24 hrs by broth microdilution method; summary of the method: as §2
[Candida] sake = Antifungal activity against Candida sake clinical isolates assessed as inhibition of microbial growth incubated for 24 hrs by broth microdilution method; details: Fermentozyma sake; summary of the method: as §2
Enterobacter = assay: Antibacterial activity against Enterobacter spp. assessed as inhibition of microbial growth incubated for 18 to 22 hrs by broth microdilution method; summary of the method: as §1
Staphylococcus warneri = assay: Antibacterial activity against Staphylococcus warneri assessed as inhibition of microbial growth incubated for 18 to 22 hrs by broth microdilution method; summary of the method: as §1
Proteus mirabilis = assay: Antibacterial activity against Proteus mirabilis assessed as inhibition of microbial growth incubated for 18 to 22 hrs by broth microdilution method; summary of the method: as §1

| Compound | MIC (Enterococcus faecalis) [µg/mL] | MIC (Escherichia coli) [µg/mL] | MIC (Pichia kudriavzevii) [µg/mL] | MIC (Candida parapsilosis) [µg/mL] | MIC (Staphylococcus aureus) [µg/mL] | MIC (Nakaseomyces glabratus) [µg/mL] | MIC (Candida albicans) [µg/mL] | MIC (Klebsiella oxytoca) [µg/mL] | MIC (Candida tropicalis) [µg/mL] | MIC ([Candida] sake) [µg/mL] | MIC (Enterobacter) [µg/mL] | MIC (Staphylococcus warneri) [µg/mL] | MIC (Proteus mirabilis) [µg/mL] |
| --- | --- | --- | --- | --- | --- | --- | --- | --- | --- | --- | --- | --- | --- |
| O=C1CS/C(=N/N=C\c2cccc([N+](=O)[O-])c2)N1Cc1ccccc1 | ≥ 256 | ≥ 256 | 2 | 2 | ≥ 256 | 2 | 2 | ≥ 256 | 2 | 8 | ≥ 256 | ≥ 256 | ≥ 256 |
| C/C(=N/N=C1/SCC(=O)N1Cc1ccccc1)c1ccsc1 | ≥ 256 | ≥ 256 | 128 | 128 | ≥ 256 | 4 | 256 | ≥ 256 | 128 | 128 | ≥ 256 | ≥ 256 | ≥ 256 |
| C/C(=N/N=C1/SCC(=O)N1Cc1ccccc1)c1ccco1 | ≥ 256 | ≥ 256 | 256 | 256 | ≥ 256 | 256 | 256 | ≥ 256 | 256 | 256 | ≥ 256 | ≥ 256 | ≥ 256 |
| C/C(=N/N=C1/SCC(=O)N1Cc1ccccc1)c1ccccc1[N+](=O)[O-] | ≥ 256 | ≥ 256 | 8 | 2 | ≥ 256 | 2 | 2 | ≥ 256 | 2 | 4 | ≥ 256 | ≥ 256 | ≥ 256 |
| C/C(=N/N=C1/SCC(=O)N1Cc1ccccc1)c1cccc([N+](=O)[O-])c1 | ≥ 256 | ≥ 256 | 4 | 16 | ≥ 256 | 2 | 4 | ≥ 256 | 8 | 8 | ≥ 256 | ≥ 256 | ≥ 256 |
| O=C1CS/C(=N/N=C\c2ccccc2[N+](=O)[O-])N1Cc1ccccc1 | ≥ 256 | ≥ 256 | 2 | 2 | ≥ 256 | 2 | 2 | ≥ 256 | 2 | 4 | ≥ 256 | ≥ 256 | ≥ 256 |
| CC1CCC(=N/N=C2/SCC(=O)N2Cc2ccccc2)CC1 (centres undefined) | ≥ 256 | ≥ 256 | 16 | 16 | ≥ 256 | 8 | 8 | ≥ 256 | 16 | 16 | ≥ 256 | ≥ 256 | ≥ 256 |
| CC1CCCC/C1=N/N=C1/SCC(=O)N1Cc1ccccc1 (centres undefined) | ≥ 256 | ≥ 256 | 16 | 4 | ≥ 256 | 2 | 16 | ≥ 256 | 32 | 16 | ≥ 256 | ≥ 256 | ≥ 256 |
| C/C(=N/N=C1/SCC(=O)N1Cc1ccccc1)C1CCCCC1 | ≥ 256 | ≥ 256 | 8 | 8 | ≥ 256 | 8 | 8 | ≥ 256 | 8 | 8 | ≥ 256 | ≥ 256 | ≥ 256 |
| O=C1CS/C(=N/N=C2CCCCCCC2)N1Cc1ccccc1 | ≥ 256 | ≥ 256 | 8 | 8 | ≥ 256 | 8 | 8 | ≥ 256 | 8 | 8 | ≥ 256 | ≥ 256 | ≥ 256 |
| C/C(=N/N=C1/SCC(=O)N1Cc1ccccc1)c1ccc(Cl)s1 | ≥ 256 | ≥ 256 | 128 | 128 | ≥ 256 | 8 | 256 | ≥ 256 | 256 | 128 | ≥ 256 | ≥ 256 | ≥ 256 |
| O=C1CS/C(=N/N=C\c2ccccc2)N1Cc1ccccc1 | ≥ 256 | ≥ 256 | 16 | 4 | ≥ 256 | 4 | 4 | ≥ 256 | 16 | 16 | ≥ 256 | ≥ 256 | ≥ 256 |
| O=C1CS/C(=N/N=C\c2ccccn2)N1Cc1ccccc1 | ≥ 256 | ≥ 256 | 4 | 16 | ≥ 256 | 4 | 4 | ≥ 256 | 4 | 2 | ≥ 256 | ≥ 256 | ≥ 256 |
| C/C(=N/N=C1/SCC(=O)N1Cc1ccccc1)c1ccc([N+](=O)[O-])cc1 | ≥ 256 | ≥ 256 | 4 | 4 | ≥ 256 | 4 | 8 | ≥ 256 | 8 | 8 | ≥ 256 | ≥ 256 | ≥ 256 |
| O=C1CS/C(=N/N=C\c2ccco2)N1Cc1ccccc1 | ≥ 256 | ≥ 256 | 4 | 4 | ≥ 256 | 4 | 8 | ≥ 256 | 8 | 4 | ≥ 256 | ≥ 256 | ≥ 256 |
| C/C(=N/N=C1/SCC(=O)N1Cc1ccccc1)c1ccccc1 | ≥ 256 | ≥ 256 | 4 | 4 | ≥ 256 | 4 | 8 | ≥ 256 | 128 | 4 | ≥ 256 | ≥ 256 | ≥ 256 |
| C/C(=N/N=C1/SCC(=O)N1Cc1ccccc1)c1cccs1 | ≥ 256 | ≥ 256 | 4 | 8 | ≥ 256 | 4 | 2 | ≥ 256 | 16 | 8 | ≥ 256 | ≥ 256 | ≥ 256 |
| O=C1CS/C(=N/N=C\c2ccc([N+](=O)[O-])cc2)N1Cc1ccccc1 | ≥ 256 | ≥ 256 | 16 | 2 | ≥ 256 | 2 | 4 | ≥ 256 | 8 | 4 | ≥ 256 | ≥ 256 | ≥ 256 |
| CC1=C(/C=N\N=C2\SCC(=O)N2Cc2ccccc2)C(C)(C)CC=C1 | ≥ 256 | ≥ 256 | 4 | 4 | ≥ 256 | 4 | 4 | ≥ 256 | 2 | 2 | ≥ 256 | ≥ 256 | ≥ 256 |
| O=C1CS/C(=N/N=C\c2cccs2)N1Cc1ccccc1 | ≥ 256 | ≥ 256 | 32 | 32 | ≥ 256 | 8 | 8 | ≥ 256 | 8 | 32 | ≥ 256 | ≥ 256 | ≥ 256 |
| O=C1CS/C(=N/N=C2CCCCCC2)N1Cc1ccccc1 | ≥ 256 | ≥ 256 | 256 | 256 | ≥ 256 | 256 | 256 | ≥ 256 | 256 | 256 | ≥ 256 | ≥ 256 | ≥ 256 |
| CC1CCC/C(=N/N=C2/SCC(=O)N2Cc2ccccc2)C1 (centres undefined) | ≥ 256 | ≥ 256 | 4 | 4 | ≥ 256 | 8 | 8 | ≥ 256 | 8 | 4 | ≥ 256 | ≥ 256 | ≥ 256 |
| C/C(=N/N=C1\NC(=O)CS1)c1ccc(/C(C)=N\N=C2/NC(=O)CS2)cc1 | ≥ 256 | ≥ 256 | 2 | 2 | ≥ 256 | 2 | 2 | ≥ 256 | 2 | 2 | ≥ 256 | ≥ 256 | ≥ 256 |

Reference: ChEMBL document CHEMBL4190362, “Synthesis, biological evaluation and quantitative structure-active relationships of 1,3-thiazolidin-4-one derivatives. A promising chemical scaffold endowed with high antifungal potency and low cytotoxicity” (Eur J Med Chem, 2017)
